Data: ChEMBL document CHEMBL4177578, “Synthesis, pharmacological activities and molecular docking studies of pyrazolyltriazoles as anti-bacterial and anti-inflammatory agents” (Bioorg Med Chem, 2017)
In brackets after ≈: the same amount, converted by molar mass. Activity calls are given as the source filed them. No cut-off for these calls is given here.

Tests used:
Salmonella typhi [1] = test: Antimicrobial activity against Salmonella typhi incubated for 12 to 16 hrs by tube dilution method; type: functional, Salmonella enterica subsp. enterica serovar Typhi; settings: Salmonella enterica
Outline: (§1)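 Broth tube dilution, two-fold serial dilutions from 500 to 1.9 µg/mL plus a drug-free control tube. Each tube inoculated with 1 mL culture at OD 0.2 (~McFarland standard), 37 °C for 12-16 h. Turbidity compared with the control tube. MIC is the lowest concentration giving complete growth inhibition.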

U-937 [2] = test: Anti-inflammatory activity in human U937 cells assessed as inhibition of LPS-induced TNFalpha production at 10 uM pre-incubated for 1 hr before LPS stimulation for 24 hrs by ELISA method; type: functional
Outline: (§2)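 Human U937 cells grown in RPMI1640 with 10% FBS at 37 °C, 5% CO2. Differentiated with PMA 30 ng/ml for 24 h. Test compounds added for 1 h, then LPS 1 µg/ml for 24 h. TNF-α and IL-6 in supernatant measured by ELISA. Three independent experiments.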

[3] = Anti-inflammatory activity at 100 ug/ml using bovine serum albumin and egg albumin proteins incubated at 37 degC for 20 mins and then heated to 95 degC for 20 mins by UV-visible Spectrophotometry based protein denaturation method; type: functional
Outline: (§3)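 Albumin (bovine serum or egg) at 1% in 50 mM sodium phosphate buffer pH 6.4. Mixture is 0.1 ml test sample (1 mg/ml) plus 0.2 ml albumin, made to 5 ml with buffer. Held 37 °C for 20 min, then 95 °C for 20 min. Cooled to room temperature, turbidity read at 660 nm. % inhibition = (Abs control − Abs sample)/Abs control × 100. Triplicate, averaged.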

Salmonella typhi [4] = test: Antimicrobial activity against Salmonella typhi incubated for 12 to 16 hrs followed by plating in nutrient agar by tube dilution method; type: functional, Salmonella enterica subsp. enterica serovar Typhi; settings: Salmonella enterica
Outline: (§4)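 After 12-16 h at 37 °C in tube dilution (500 to 1.9 µg/mL; 1 mL inoculum at OD 0.2), the culture from each tube was plated on nutrient agar. MBC is the concentration at which cells are completely killed.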

Micrococcus luteus [5] = test: Antimicrobial activity against Micrococcus luteus incubated for 12 to 16 hrs by tube dilution method; type: functional
Outline: (§5)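 Tube dilution, serial from 500 to 1.9 µg/mL, plus drug-free control tube. Each tube inoculated with 1 mL culture at OD 0.2, incubated 37 °C for 12–16 h. MIC is the lowest concentration with no growth by turbidity. MBC is found by plating each tube on nutrient agar: the lowest concentration at which all cells are killed.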

U-937 [6] = test: Anti-inflammatory activity in human U937 cells assessed as inhibition of LPS-induced TNFalpha production pre-incubated for 1 hr before LPS stimulation for 24 hrs by ELISA method; type: functional, cell-based; outline: as §2
Salmonella paratyphi [7] = test: Antimicrobial activity against Salmonella paratyphi incubated for 12 to 16 hrs by tube dilution method; type: functional, Salmonella enterica subsp. enterica serovar Paratyphi A; settings: Salmonella enterica; outline: as §1
Salmonella paratyphi [8] = test: Antimicrobial activity against Salmonella paratyphi incubated for 12 to 16 hrs followed by plating in nutrient agar by tube dilution method; type: functional, Salmonella enterica subsp. enterica serovar Paratyphi A; settings: Salmonella enterica; outline: as §4
[9] = Anti-inflammatory activity at 50 ug/ml using bovine serum albumin and egg albumin proteins incubated at 37 degC for 20 mins and then heated to 95 degC for 20 mins by UV-visible Spectrophotometry based protein denaturation method; type: functional; outline: as §3
Micrococcus luteus [10] = test: Antimicrobial activity against Micrococcus luteus incubated for 12 to 16 hrs followed by plating in nutrient agar by tube dilution method; type: functional; outline: as §5
U-937 [11] = test: Anti-inflammatory activity in human U937 cells assessed as inhibition of LPS-induced IL6 production pre-incubated for 1 hr before LPS stimulation for 24 hrs by ELISA method; type: functional, cell-based; outline: as §2
Micrococcus luteus [12] = test: Antimicrobial activity against Micrococcus luteus at 1 mg/ml incubated for 20 to 30 mins followed by incubation for 24 hrs at 37 degC by agar plate method; type: functional; settings: read-out: DIZ
Outline: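 Agar well diffusion on nutrient agar. Plates swabbed with 60 µL inoculum; 8 mm wells loaded with 100 µL of compound at 1.0 mg/mL. Held 20–30 min at 4 °C for diffusion, then 24 h at 37 °C. Inhibition zone diameter read in mm. Triplicate.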

[13] = Anti-inflammatory activity using bovine serum albumin and egg albumin proteins incubated at 37 degC for 20 mins and then heated to 95 degC for 20 mins by UV-visible Spectrophotometry based protein denaturation method; type: functional; outline: as §3
U-937 [14] = test: Anti-inflammatory activity in human U937 cells assessed as inhibition of LPS-induced IL6 production at 10 uM pre-incubated for 1 hr before LPS stimulation for 24 hrs by ELISA method; type: functional; outline: as §2
Salmonella typhi [15] = test: Antimicrobial activity against Salmonella typhi at 1 mg/ml incubated for 20 to 30 mins followed by incubation for 24 hrs at 37 degC by agar plate method; type: functional, Salmonella enterica subsp. enterica serovar Typhi; settings: Salmonella enterica; read-out: DIZ
Outline: (§6)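 Agar well diffusion on nutrient agar. Plates swabbed with 60 µL inoculum, 8 mm wells loaded with 100 µL sample at 1.0 mg/mL, streptomycin standard and control in separate wells. Plates held 20–30 min at 4 °C for diffusion, then 24 h at 37 °C. Zone diameter read in mm; triplicate.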

Salmonella paratyphi [16] = test: Antimicrobial activity against Salmonella paratyphi at 1 mg/ml incubated for 20 to 30 mins followed by incubation for 24 hrs at 37 degC by agar plate method; type: functional, Salmonella enterica subsp. enterica serovar Paratyphi A; settings: Salmonella enterica; read-out: DIZ; outline: as §6
Mus musculus [17] = test: Anti-inflammatory activity in Balb/c mouse assessed as reduction in LPS-induced serum TNFalpha production at 100 mg/kg, ig dosed for 3 consecutive days before LPS challenge and measured 6 hrs post LPS injection by ELISA method; type: functional, organism-based
Outline: (§7)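 Male Balb/c mice (20–25 g), 8 per group. Test compound at 100 mg/kg suspended in 2% gum acacia (10 ml/kg), given orally (intragastric) for 3 consecutive days. On day 3, LPS (10 mg/kg) given ip 1 h after the oral dose. Serum taken from retro-orbital blood 6 h after LPS; TNF-α and IL-6 measured by ELISA. Mean ± S.E.M.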

Mus musculus [18] = test: Anti-inflammatory activity in Balb/c mouse assessed as reduction in LPS-induced serum IL6 production at 100 mg/kg, ig dosed for 3 consecutive days before LPS challenge and measured 6 hrs post LPS injection by ELISA method; type: functional, organism-based; outline: as §7

Molecule `COc1ccc(-c2nn(-c3ccccc3)cc2Cn2cc(CO)nn2)cc1` has an MIC (Salmonella typhi [1]) of 62.5 µg/mL (≈ 173 µM), an inhibition at 10 µM (U-937 [2]) of 40.9% and an inhibition [3] of 86.2%. For the same molecule, the MBC (Salmonella typhi [4]) was 125 µg/mL (≈ 346 µM), the MIC (Micrococcus luteus [5]) was 125 µg/mL (≈ 346 µM) and the IC50 (U-937 [6]) was 17.2 µM. For the same molecule, the MIC (Salmonella paratyphi [7]) was 62.5 µg/mL (≈ 173 µM), the MBC (Salmonella paratyphi [8]) was 62.5 µg/mL (≈ 173 µM) and the inhibition [9] was 69%. The MBC (Micrococcus luteus [10]) was 125 µg/mL (≈ 346 µM), the IC50 (U-937 [11]) was 9.5 µM and the zone of inhibition at 1000 µg/mL (Micrococcus luteus [12]) was 26 mm. The IC50 [13] was 58 µg/mL (≈ 160 µM), the inhibition at 10 µM (U-937 [14]) was 46.7% and the zone of inhibition at 1000 µg/mL (Salmonella typhi [15]) was 16 mm. For the same molecule, the zone of inhibition at 1000 µg/mL (Salmonella paratyphi [16]) was 19 mm.
For `Cc1ccc(-n2cc(Cn3cc(CO)nn3)c(-c3ccccc3)n2)cc1C`, the inhibition at 10 µM (U-937 [2]) was 41.7%, the inhibition [3] was 77.6% and the IC50 (U-937 [6]) was 17.4 µM. For the same molecule, the inhibition [9] was 46.5%, the IC50 (U-937 [11]) was 7.72 µM and the IC50 [13] was 64.44 µg/mL (≈ 179 µM). The inhibition (Mus musculus [17]) was “Active”, the inhibition at 10 µM (U-937 [14]) was 87% and the inhibition (Mus musculus [18]) was “inactive”. For the same molecule, the zone of inhibition at 1000 µg/mL (Salmonella typhi [15]) was 15.5 mm.
Work on `OCc1cn(Cc2cn(-c3ccccc3)nc2-c2ccc(Cl)cc2)nn1` yielded an inhibition at 10 µM (U-937 [2]) of 19.2%, an inhibition [3] of 73.3% and an IC50 (U-937 [6]) of 30.9 µM. It also gave an inhibition [9] of 49.1%, an IC50 (U-937 [11]) of 6.23 µM and an IC50 [13] of 68.24 µg/mL (≈ 187 µM). The inhibition at 10 µM (U-937 [14]) was 76.9% and the zone of inhibition at 1000 µg/mL (Salmonella paratyphi [16]) was 15 mm.
`Cc1ccc(-c2nn(-c3ccccc3)cc2CO)cc1` gave an inhibition at 10 µM (U-937 [2]) of 0.74%, an inhibition [3] of 81.9% and an inhibition [9] of 60.3%. The zone of inhibition at 1000 µg/mL (Micrococcus luteus [12]) was 16.5 mm, the IC50 [13] was 61.05 µg/mL (≈ 231 µM) and the inhibition at 10 µM (U-937 [14]) was 20.9%. The zone of inhibition at 1000 µg/mL (Salmonella typhi [15]) was 19 mm and the zone of inhibition at 1000 µg/mL (Salmonella paratyphi [16]) was 14 mm.
Molecule `OCc1cn(-c2ccc(Cl)cc2)nc1-c1ccccc1` has an MIC (Salmonella typhi [1]) of 62.5 µg/mL (≈ 219 µM), an inhibition at 10 µM (U-937 [2]) of 2.61% and an inhibition [3] of 92.2%. For the same molecule, the MBC (Salmonella typhi [4]) was 125 µg/mL (≈ 439 µM), the MIC (Micrococcus luteus [5]) was 3.9 µg/mL (≈ 13.7 µM) and the MIC (Salmonella paratyphi [7]) was 31.2 µg/mL (≈ 110 µM). For the same molecule, the MBC (Salmonella paratyphi [8]) was 62.5 µg/mL (≈ 219 µM), the inhibition [9] was 76.7% and the MBC (Micrococcus luteus [10]) was 7.81 µg/mL (≈ 27.4 µM). It also gave a zone of inhibition at 1000 µg/mL (Micrococcus luteus [12]) of 26.5 mm, an IC50 [13] of 54.21 µg/mL (≈ 190 µM) and an inhibition at 10 µM (U-937 [14]) of 21.6%. The zone of inhibition at 1000 µg/mL (Salmonella typhi [15]) was 21.5 mm and the zone of inhibition at 1000 µg/mL (Salmonella paratyphi [16]) was 18 mm.
`Cc1ccc(-n2cc(Cn3cc(CO)nn3)c(-c3ccccc3)n2)cc1` showed an inhibition at 10 µM (U-937 [2]) of 31.2%, an inhibition [3] of 83.6% and an IC50 (U-937 [6]) of 21.4 µM. For the same molecule, the inhibition [9] was 66.4%, the IC50 (U-937 [11]) was 8.7 µM and the IC50 [13] was 59.79 µg/mL (≈ 173 µM). The inhibition at 10 µM (U-937 [14]) was 50.4%, the zone of inhibition at 1000 µg/mL (Salmonella typhi [15]) was 19 mm and the zone of inhibition at 1000 µg/mL (Salmonella paratyphi [16]) was 11.5 mm.
`COc1ccc(-c2nn(-c3ccccc3)cc2CO)cc1` gave an inhibition at 10 µM (U-937 [2]) of 22.9%, an inhibition [3] of 47.4% and an IC50 (U-937 [6]) of 35.5 µM. For the same molecule, the inhibition [9] was 15.5%, the IC50 (U-937 [11]) was 8.24 µM and the IC50 [13] was 105.45 µg/mL (≈ 376 µM). For the same molecule, the inhibition at 10 µM (U-937 [14]) was 68.5% and the zone of inhibition at 1000 µg/mL (Salmonella paratyphi [16]) was 11.5 mm.
`OCc1cn(Cc2cn(-c3ccc(Cl)cc3)nc2-c2ccccc2)nn1` gave an inhibition at 10 µM (U-937 [2]) of 12.7%, an inhibition [3] of 78.5% and an inhibition [9] of 55.2%. The zone of inhibition at 1000 µg/mL (Micrococcus luteus [12]) was 11.5 mm, the IC50 [13] was 63.74 µg/mL (≈ 174 µM) and the inhibition at 10 µM (U-937 [14]) was 38.8%. The zone of inhibition at 1000 µg/mL (Salmonella typhi [15]) was 19.5 mm and the zone of inhibition at 1000 µg/mL (Salmonella paratyphi [16]) was 16.5 mm.
In the case of `OCc1cn(Cc2cn(-c3ccccc3)nc2-c2ccccc2)nn1`, the inhibition at 10 µM (U-937 [2]) is reported as 15.7%, the inhibition [3] is reported as 38.8% and the IC50 (U-937 [6]) is reported as 35.7 µM. It also gave an inhibition [9] of 10.3%, an IC50 (U-937 [11]) of 8.12 µM and an IC50 [13] of 128.89 µg/mL (≈ 389 µM). The inhibition at 10 µM (U-937 [14]) was 53% and the zone of inhibition at 1000 µg/mL (Salmonella paratyphi [16]) was 12.5 mm.
Molecule `COc1ccc(C2CNC(=O)C2)cc1OC1CCCC1` (stereo not drawn) [ROLIPRAM] has an inhibition at 10 µM (U-937 [2]) of 59.1%, an IC50 (U-937 [6]) of 1.12 µM and an IC50 (U-937 [11]) of 1.17 µM. For the same molecule, the inhibition at 10 µM (U-937 [14]) was 53.5%.
